{"data": "Measured values gathered from unrelated publications", "OPRD1": "Delta-type opioid receptor (OPRD1, Homo sapiens, UniProt P41143)", "OGT": "UDP-N-acetylglucosamine--peptide N-acetylglucosaminyltransferase 110 kDa subunit (OGT, Homo sapiens, UniProt O15294)", "HTR3A": "5-hydroxytryptamine receptor 3A (HTR3A, Homo sapiens, UniProt P46098)", "ADRA2A": "Alpha-2A adrenergic receptor (ADRA2A, Homo sapiens, UniProt P08913)", "note": "Compare with care: the assays were run in different laboratories."}
{"SMILES": "CNC[C@@H](Cc1ccc(O)cc1)N1CCN(CCC2CC3CCC2C3)CC1 (stereo partly shown)", "target": "OPRD1", "assay": "cell-free assay", "IC50 [µM]": "> 10"}
{"SMILES": "CC(C)Cc1ccc([C@H](C)C(=O)O)cc1", "target": "Histone acetyltransferase p300 (EP300, Homo sapiens, UniProt Q09472)", "assay": "enzyme activity, inhibitor, mobility shift", "IC50 [µM]": "~6000"}
{"SMILES": "CC[C@H](C)[C@H](NC(=O)[C@H](CO)NC(=O)[C@H](Cc1ccc(O)cc1)NC(=O)[C@H](CCCCN)NC(=O)[C@@H]1CCCN1C(=O)[C@H](CCSC)NC(=O)[C@H](Cc1ccccc1)NC(=O)[C@H](CCSC)NC(=O)[C@@H](NC(=O)[C@@H]1CCCN1C(=O)[C@H](Cc1ccccc1)NC(=O)[C@H](CC(=O)O)NC(=O)CN)C(C)C)C(=O)N[C@H](C(=O)N[C@@H](Cc1ccccc1)C(=O)N[C@@H](CCCCN)C(=O)N[C@@H](CCCCN)C(=O)O)[C@@H](C)CC", "target": "OGT", "assay": "enzyme activity, inhibitor, fluorescence", "IC50 [µM]": 16}
{"SMILES": "CCC[C@H](CN[C@H](CNC)Cc1ccc(O)cc1)NCC1CCC(C)CC1 (stereo partly shown)", "target": "OPRD1", "assay": "cell-free assay", "IC50 [µM]": "> 10"}
{"SMILES": "Nc1c(S(=O)(=O)O)cc(Nc2ccc(Nc3nc(Cl)nc(Nc4cccc(S(=O)(=O)O)c4)n3)c(S(=O)(=O)O)c2)c2c1C(=O)c1ccccc1C2=O", "target": "P2X purinoceptor 2 (P2RX2, Homo sapiens, UniProt Q9UBL9)", "assay": "calcium signal, antagonist", "IC50 [µM]": 1.89}
{"SMILES": "Cc1cc(C)nc(Nc2ncc(C(=O)NCCc3c(C)[nH]c4ccccc34)cn2)c1", "target": "Cytochrome P450 2C19 (CYP2C19, Homo sapiens, UniProt P33261)", "assay": "enzyme activity, inhibitor", "system": "human, liver microsomes", "IC50 [µM]": 11}
{"SMILES": "CCOC(=O)c1cncn1[C@H](C)c1ccc(C2(C(F)(F)F)N=N2)cc1", "target": "HTR3A", "assay": "ion current, two-electrode voltage clamp", "conditions": "oocytes", "IC50 [µM]": 9}
{"SMILES": "CN1CCN(C2=Nc3ccccc3Oc3ccc(Cl)cc32)CC1", "target": "HTR3A", "assay": "ligand displacement, radioligand", "IC50 [µM]": 0.377}
{"SMILES": "COc1ncccc1-c1cnn2ccc(N3CCN(C(=O)OC(C)C)CC3)nc12", "target": "ADRA2A", "assay": "cell-free assay", "IC50 [µM]": "> 30"}
{"SMILES": "CN1CCC(=C2c3ccccc3CCc3sccc32)CC1", "target": "ADRA2A", "assay": "calcium signal, antagonist", "IC50 [µM]": 7.25}
{"SMILES": "CC(C)CCN1CCN([C@@H](CNCc2ccccc2)C(C)C)C[C@H]1C(C)C", "target": "OPRD1", "assay": "cell-free assay", "IC50 [µM]": "> 10"}
{"SMILES": "CCN(CC)C(=O)C1CN2CCc3cc(OC)c(OC)cc3C2CC1OC(C)=O (stereo not shown)", "target": "ADRA2A", "assay": "ligand displacement, radioligand", "IC50 [µM]": 0.825}
{"SMILES": "O=c1c(O)c(-c2ccc(O[C@@H]3O[C@H](CO)[C@@H](O)[C@H](O)[C@H]3O)c(O)c2)oc2cc(O)cc(O)c12", "target": "Carbonic anhydrase 2 (CA2, Homo sapiens, UniProt P00918)", "assay": "enzyme activity, inhibitor, absorbance", "IC50 [µM]": 0.0194}
{"SMILES": "CNC[C@H](Cc1ccc(O)cc1)NC[C@H](Cc1ccc(O)cc1)NCC1CCCCCC1", "target": "OPRD1", "assay": "cell-free assay", "IC50 [µM]": "> 10"}
{"SMILES": "CC(CCc1ccccc1)NC(C)C(O)c1ccc(O)cc1 (stereo not shown)", "target": "ADRA2A", "assay": "calcium signal, antagonist", "IC50 [µM]": 18.6}
{"SMILES": "CCC[C@H](CNC)NC[C@H](Cc1ccc(O)cc1)NCCC1CCCC1", "target": "OPRD1", "assay": "cell-free assay", "IC50 [µM]": "> 10"}
{"SMILES": "Cc1cn([C@H]2CC[C@@H](OC(C(=O)O)C(=O)O)C2)c(=O)[nH]c1=O", "target": "Gag-Pol polyprotein, reverse transcriptase (gag-pol, Human immunodeficiency virus 1, UniProt P03366)", "assay": "enzyme activity, inhibitor, radiometric", "IC50 [µM]": "> 640"}
{"SMILES": "CC[C@H](C)[C@H](NC(=O)[C@H](CO)NC(=O)[C@H](Cc1ccc(O)cc1)NC(=O)[C@H](CCCCN)NC(=O)[C@@H]1CCCN1C(=O)[C@H](CCSC)NC(=O)[C@@H](N)Cc1ccccc1)C(=O)N[C@H](C(=O)N[C@@H](Cc1ccccc1)C(=O)O)[C@@H](C)CC", "target": "OGT", "assay": "enzyme activity, inhibitor, fluorescence", "IC50 [µM]": 120}
{"SMILES": "CNC[C@H](Cc1ccc(O)cc1)N1CCN(CCc2cccc(C)c2)[C@@H](C(C)C)C1", "target": "OPRD1", "assay": "cell-free assay", "IC50 [µM]": "> 10"}
